Active and inactive are the calls of the source. The calls are words filed in the database; no cut-off is given here.
Key:
HL-60 = assay: Cytotoxicity against human HL60 cells after 72 hrs by MTT assay; assay type: functional, cell-based; settings: HL-60, 72 h
[1] = Cytotoxicity against human RS4:11 cells after 72 hrs by MTT assay; assay type: functional, cell-based; settings: RS4-11, 72 h
Jurkat [2] = assay: Cytotoxicity against human Jurkat cells after 72 hrs by MTT assay; assay type: functional, cell-based
K562 = assay: Cytotoxicity against human K562 cells after 72 hrs by MTT assay; assay type: functional, cell-based; settings: K562, 72 h
HeLa = assay: Cytotoxicity against human HeLa cells after 72 hrs by MTT assay; assay type: functional, cell-based
A549 = assay: Cytotoxicity against human A549 cells after 72 hrs by MTT assay; assay type: functional, cell-based; settings: A549, 72 h
[3] = Cytotoxicity against human SEM cells after 72 hrs by MTT assay; assay type: functional, cell-based
PBL [4] = assay: Cytotoxicity against PHA-stimulated human PBL after 72 hrs by MTT assay; assay type: cell-based
In short: (§1)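 PBL from healthy donors separated on a density gradient, washed, held at 1.0×10^6 cells/mL in RPMI-1640 with 10% FCS overnight. Non-adherent cells resuspended at 5×10^5 cells/mL. Stimulated cultures received 2.5 µg/mL PHA; resting cultures had none. Compound at several concentrations for 72 h, viability by MTT, IC50 taken. Mean ± SEM of three experiments.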

Jurkat [5] = assay: Cytotoxicity against human Jurkat cells assessed as cell viability at 25 uM after 48 hrs by MTT assay in presence of 100 uM pan-caspase inhibitor z-VAD; assay type: functional
In short: (§2)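 Jurkat cells exposed to compound for 48 h with or without 100 µM of the pan-caspase inhibitor z-VAD.fmk. Percent viability read by MTT. Mean ± SEM.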

PBL [6] = assay: Cytotoxicity against human PBL after 72 hrs by MTT assay; assay type: cell-based; in short: as §1
Jurkat [7] = assay: Cell cycle arrest in human Jurkat cells assessed as accumulation at G2/M phase after 48 hrs using propidium iodide staining by flow cytometry; assay type: functional, cell-based
In short: (§3)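 Exponentially growing Jurkat cells, 2.5×10^5, exposed to 1.25–100 µM for 48 h. Cells fixed in ice-cold 70% ethanol, lysed in buffer with RNase A and 0.1% Triton X-100, stained with propidium iodide. Cell-cycle phases read by flow cytometry. Mean ± SEM of three independent experiments; two-sided Student's t test against control.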

Jurkat [8] = assay: Cell cycle arrest in human Jurkat cells assessed as decrease in S phase phase after 48 hrs using propidium iodide staining by flow cytometry; assay type: functional, cell-based; in short: as §3
Jurkat [9] = assay: Induction of apoptosis in human Jurkat cells assessed as increase in late apoptotic cells after 48 hrs by FITC-conjugated annexin V and propidium iodide staining-based flow cytometry; assay type: functional, cell-based
In short: (§4)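 Jurkat cells exposed for 24 and 48 h, over a range of 1.25–100 µM, then co-stained with Annexin-V-FITC and propidium iodide. Read by flow cytometry, excitation 488 nm, emission 525 and 585 nm. Quadrants scored as A+/PI− (early apoptotic) and A+/PI+ (late apoptotic), compared with untreated cells. Mean ± SEM of three independent experiments.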

Jurkat [10] = assay: Induction of apoptosis in human Jurkat cells assessed as increase in early apoptotic cells after 24 hrs by FITC-conjugated annexin V and propidium iodide staining-based flow cytometry; assay type: functional, cell-based; in short: as §4
Jurkat [11] = assay: Induction of apoptosis in human Jurkat cells assessed as DNA fragmentation at 12.5 to 50 uM after 48 hrs by agarose gel electrophoresis; assay type: functional, cell-based
In short: (§5)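 Genomic DNA taken from treated Jurkat cells by salting out after 48 h. 1 µg run on 1.5% agarose in TAE at 50 V for 6 h. Gel stained with ethidium bromide and imaged under UV light.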

Jurkat [12] = assay: Cell cycle arrest in human Jurkat cells assessed as decrease in G1 phase phase after 48 hrs using propidium iodide staining by flow cytometry; assay type: functional, cell-based; in short: as §3
Jurkat [13] = assay: Induction of apoptosis in human Jurkat cells assessed as increase in late apoptotic cells after 24 hrs by FITC-conjugated annexin V and propidium iodide staining-based flow cytometry; assay type: functional, cell-based; in short: as §4
Jurkat [14] = assay: Cell cycle arrest in human Jurkat cells assessed as accumulation at G1 phase at 50 uM after 48 hrs using propidium iodide staining by flow cytometry; assay type: functional, cell-based; in short: as §3
Jurkat [15] = assay: Cell cycle arrest in human Jurkat cells assessed as accumulation at G1 phase after 48 hrs using propidium iodide staining by flow cytometry; assay type: functional, cell-based; in short: as §3
Jurkat [16] = assay: Induction of apoptosis in human Jurkat cells assessed as viable cells at 50 uM after 24 hrs by FITC-conjugated annexin V and propidium iodide staining-based flow cytometry relative to control; assay type: functional; settings: read-out: Activity; in short: as §4
Jurkat [17] = assay: Cytotoxicity against human Jurkat cells assessed as cell viability at 50 uM after 48 hrs by MTT assay in presence of 100 uM pan-caspase inhibitor z-VAD; assay type: functional; in short: as §2
Jurkat [18] = assay: Induction of apoptosis in human Jurkat cells assessed as DNA fragmentation at 25 to 50 uM after 48 hrs by agarose gel electrophoresis; assay type: functional, cell-based; in short: as §5
Jurkat [19] = assay: Induction of apoptosis in human Jurkat cells assessed as early apoptotic cells at 50 uM after 48 hrs by FITC-conjugated annexin V and propidium iodide staining-based flow cytometry relative to control; assay type: functional; in short: as §4
Jurkat [20] = assay: Induction of apoptosis in human Jurkat cells assessed as early apoptotic cells at 50 uM after 24 hrs by FITC-conjugated annexin V and propidium iodide staining-based flow cytometry relative to control; assay type: functional; in short: as §4
Jurkat [21] = assay: Induction of apoptosis in human Jurkat cells assessed as necrotic cells at 50 uM after 24 hrs by FITC-conjugated annexin V and propidium iodide staining-based flow cytometry relative to control; assay type: functional; in short: as §4
Jurkat [22] = assay: Induction of apoptosis in human Jurkat cells assessed as late apoptotic cells at 50 uM after 48 hrs by FITC-conjugated annexin V and propidium iodide staining-based flow cytometry relative to control; assay type: functional; in short: as §4
Jurkat [23] = assay: Induction of apoptosis in human Jurkat cells assessed as necrotic cells at 50 uM after 48 hrs by FITC-conjugated annexin V and propidium iodide staining-based flow cytometry relative to control; assay type: functional; in short: as §4
Jurkat [24] = assay: Induction of apoptosis in human Jurkat cells assessed as viable cells at 50 uM after 48 hrs by FITC-conjugated annexin V and propidium iodide staining-based flow cytometry relative to control; assay type: functional; settings: read-out: Activity; in short: as §4
Jurkat [25] = assay: Induction of apoptosis in human Jurkat cells assessed as late apoptotic cells at 50 uM after 24 hrs by FITC-conjugated annexin V and propidium iodide staining-based flow cytometry relative to control; assay type: functional; in short: as §4

| SMILES | IC50 (HL-60) [µM] | IC50 [1] [µM] | IC50 (Jurkat [2]) [µM] | IC50 (K562) [µM] | IC50 (HeLa) [µM] | IC50 (A549) [µM] | IC50 [3] [µM] | further results |
| --- | --- | --- | --- | --- | --- | --- | --- | --- |
| COc1ccc(C(=O)O[C@@H]2C=C(C)CC[C@]3(O)[C@H](C(C)C)CC(=O)[C@]23C)cc1 [SIOL ANISATE] | > 100 | > 100 | > 100 | > 100 | > 100 | > 100 | 23.9 | – |
| COc1ccc(C(=O)OCC2=CC[C@@]3(C)CC[C@]4(C(C)C)O[C@]34CC2)cc1 | > 100 | 60.9 | > 100 | > 100 | > 100 | > 100 | 84 | – |
| CC1=CC[C@]2(C)[C@@H]([C@@H](OC(=O)c3ccc(O)cc3)C1)[C@](O)(C(C)C)C[C@@H]2O | 3.5 | 33.4 | 40.3 | 95 | 56.5 | 83.7 | 22.4 | – |
| C/C=C(/C)C(=O)O[C@H]1CC(C)=C[C@@H](OC(=O)/C(C)=C\C)[C@@]2(C)CC[C@@](O)(C(C)C)[C@H]12 | 2.6 | 1.7 | 7.7 | 26.5 | 4.4 | 2.8 | 2.4 | IC50 (PBL [4]): 13.7 µM; Activity (Jurkat [5]): 19%; IC50 (PBL [6]): 22.6 µM; Activity (Jurkat [7]): Dose-dependent effect; Activity (Jurkat [8]): Active; Activity (Jurkat [9]): Active; Activity (Jurkat [10]): Dose-dependent effect; Activity (Jurkat [11]): Active; Activity (Jurkat [12]): Active |
| COc1ccc(C(=O)O[C@H]2CC(C)=C[C@H](O)[C@@]3(C)[C@@H](OC(C)=O)C[C@@](O)(C(C)C)[C@H]23)cc1 | 23 | 34.4 | 5.9 | 48.2 | 52.9 | 79.6 | 18.1 | IC50 (PBL [4]): 27.2 µM; IC50 (PBL [6]): 20.5 µM; Activity (Jurkat [7]): Dose-dependent effect; Activity (Jurkat [13]): Dose-dependent effect; Activity (Jurkat [8]): Active; Activity (Jurkat [12]): Active |
| COc1ccc(C(=O)O[C@H]2CC(C)=C[C@@H](OC(C)=O)[C@@]3(C)[C@@H](OC(C)=O)C[C@@](O)(C(C)C)[C@H]23)cc1 | 83.5 | 42.9 | 62.2 | > 100 | > 100 | > 100 | 32.9 | – |
| C=C1C[C@H](OC(=O)c2ccc(O)cc2)[C@@H]2[C@](C)(CC[C@@]2(O)C(C)C)C[C@@H]1O | 43.4 | 29 | 55 | > 100 | > 100 | > 100 | 34.7 | – |
| COc1ccc(C(=O)O[C@H]2CC(C)=CC[C@@]3(C)CC[C@@](O)(C(C)C)[C@H]23)cc1 [FERUTIDIN] | 20.1 | 17.6 | 30.5 | 67.8 | > 100 | 31.9 | 18.2 | – |
| CC1=C[C@H](OC(=O)c2ccc(O)cc2)[C@@H]2[C@](C)(CC[C@@]2(O)C(C)C)CC1=O | 82.5 | 28.2 | 40.5 | > 100 | 26.1 | 14.5 | 24.4 | – |
| COc1ccc(C(=O)O[C@H]2C=C(C)C(=O)C[C@@]3(C)CC[C@@](O)(C(C)C)[C@H]23)cc1 | 38.9 | 28.6 | 40.5 | > 100 | 29.7 | 31.8 | 28.4 | – |
| C/C=C(\C)C(=O)O[C@H]1C[C@@]2(C)O[C@H]2[C@@H](OC(C)=O)[C@@]2(C)CC[C@@](O)(C(C)C)[C@H]12 | > 100 | > 100 | > 100 | > 100 | > 100 | > 100 | > 100 | – |
| COc1ccc(C(=O)OCC2=CC[C@@]3(C)CCC(C(C)C)=C3CC2)cc1 | 30.7 | 44.1 | 25.6 | 67 | > 100 | > 100 | 25.5 | – |
| COc1ccc(C(=O)O[C@H]2CC(C)=C[C@H](OC(C)=O)[C@]3(C)[C@@H]2[C@](O)(C(C)C)C[C@@H]3O)cc1 | 14.9 | 26.8 | 9.1 | 70.4 | 52.6 | > 100 | 26.5 | IC50 (PBL [4]): 33.7 µM; IC50 (PBL [6]): 30.3 µM; Activity (Jurkat [14]): inactive; Activity (Jurkat [15]): Active; Activity (Jurkat [13]): Dose-dependent effect |
| COc1ccc(C(=O)O[C@H]2CC(C)=C[C@H](OC(C)=O)[C@@]3(C)[C@@H](OC(C)=O)C[C@@](O)(C(C)C)[C@H]23)cc1 | 11.3 | 2.8 | 3.3 | 39.6 | 14.5 | 23.3 | 15 | IC50 (PBL [4]): 9.4 µM; IC50 (PBL [6]): 6.6 µM; viability at 50 µM (Jurkat [16]): 36.5%; Activity (Jurkat [17]): 13%; Activity (Jurkat [14]): inactive; Activity (Jurkat [18]): inactive; Activity (Jurkat [19]): 0.1%; Activity (Jurkat [20]): 5.8%; Activity (Jurkat [15]): Active; Activity (Jurkat [21]): 16%; Activity (Jurkat [13]): Dose-dependent effect; Activity (Jurkat [22]): 67.4%; Activity (Jurkat [23]): 27.8%; viability at 50 µM (Jurkat [24]): 4.7%; Activity (Jurkat [25]): 41.7% |
| COc1ccc(C(=O)O[C@H]2CC(C)=C[C@@H](O)[C@@]3(C)[C@@H](OC(C)=O)C[C@@](O)(C(C)C)[C@H]23)cc1 | 24 | 70.4 | 33.6 | 85.2 | > 100 | > 100 | > 100 | – |

Reference: ChEMBL document CHEMBL1833801, “Natural daucane sesquiterpenes with antiproliferative and proapoptotic activity against human tumor cells” (Bioorg Med Chem, 2011)
